CHO parental Ca = ATP-evoked calcium signal inhibitors, parental CHO, primary screen, counter-screen for OX1R antagonist project, cell-based, fluorescence, Fluo-8 calcium dye; hit rate 0.63% among 330,000; parental CHO-K1, ATP-induced calcium, Fluo-8 fluorescence; inhibition, % at 5.6 µM;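 active = inhibition above that plate's mean sample inhibition plus 3 SD, cut at about 26% in these data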
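Assay system: parental CHO cells; Read-out basis: percent inhibition of ATP-evoked calcium rise, normalized to controls; Benchmarks: ATP and no-ATP DMSO wells; Compound dosing: single nominal dose of 5.6 µM per compound; Signal: Fluo-8 calcium dye fluorescence; Also added: ATP as calcium-mobilizing challenge; Repeats: singlicate.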
TAAR1 antagonist = human TAAR1 antagonists, primary screen, Fluo-8 calcium fluorescence, CHO RD-HGA16 cells | Trace amine-associated receptor 1 (Homo sapiens), Q96RJ0 | antagonist | inhibition, % at 3 µM | hit rate 1.5% among 360,000 | AID 624466, 2012;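 active = inhibition above a per-plate cutoff, the mean inhibition of test compounds on that plate plus 3 SD, cut at about 49% in these data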
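Assay system: RD-HGA16 CHO cells with stable hTAAR1 and Gα16 / Reagent: EC80 β-phenethylamine stimulus / Doses: 3 µM, single point / Timing: dye loading 75 min at 37 °C, then 30 min room temperature / Measured by: Fluo-8 intracellular calcium dye fluorescence, real-time kinetic reads / Controls: vehicle wells and EC80 agonist wells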
OX1R antag-1 = OX1R (HCRTR1) antagonists, primary screen, fluorescence, CHO/OX1R cells, Fluo-8 calcium, orexin A | Orexin/Hypocretin receptor type 1 (Homo sapiens), O43613 | Fluo-8 calcium fluorescence | inhibition, % at 5 µM | hit rate 0.43% among 330,000;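 active = inhibition above its plate's threshold, mean inhibition of all tested compounds on the plate plus 3 SD, cut at about 37% in these data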
Target sequence (O43613 whole entry, looked up): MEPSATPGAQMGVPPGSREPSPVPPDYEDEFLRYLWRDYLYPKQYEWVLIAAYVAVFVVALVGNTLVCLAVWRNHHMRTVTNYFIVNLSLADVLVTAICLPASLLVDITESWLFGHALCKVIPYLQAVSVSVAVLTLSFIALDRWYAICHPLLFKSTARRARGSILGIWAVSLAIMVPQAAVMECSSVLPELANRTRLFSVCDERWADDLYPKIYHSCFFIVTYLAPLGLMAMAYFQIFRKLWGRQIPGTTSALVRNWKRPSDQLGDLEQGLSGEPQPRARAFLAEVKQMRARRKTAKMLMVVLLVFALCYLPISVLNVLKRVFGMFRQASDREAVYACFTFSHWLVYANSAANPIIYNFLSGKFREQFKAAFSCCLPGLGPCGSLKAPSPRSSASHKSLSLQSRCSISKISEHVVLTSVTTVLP
OX1R antag-2 = antagonists of human orexin 1 receptor (OX1R); Orexin/Hypocretin receptor type 1 (Homo sapiens), O43613; OX1R-expressing cells, FRET antagonist read-out; inhibition, % at 6.6 µM; hit rate 1.8% among 330,000; AID 485270, 2010; in the data active = inhibition mostly above about 38%, no sharp cut-off; inactive = mostly below about 40%
TAAR1 ag = human TAAR1 agonists, primary screen, Fluo-8 calcium fluorescence, CHO RD-HGA16 cells; Trace amine-associated receptor 1 (Homo sapiens), Q96RJ0; vehicle wells 0%, saturating PEA agonist 100%; activation, % at 3 µM; hit rate 0.99% among 360,000;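 active = activation above the mean activation of all test compounds in the run plus 3 SD, cut at about 38% in these data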
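System: CHO-derived RD-HGA16 cells with stable Gα16 and human TAAR1 / Times: 17-24 h plating, Fluo-8 75 min 37 °C, 30 min RT / Technique: calcium-sensitive Fluo-8 signal, excitation 470-495, emission 515-575 nm / Measure: % activation relative to PEA EC100 response / Benchmarks: DMSO and PEA EC100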
TAAR1 ag conf = human TAAR1 agonists, retest of hits, confirmation, Fluo-8 calcium fluorescence, CHO RD-HGA16 cells; shares compounds with TAAR1 ag; scaled: DMSO 0%, maximal phenethylamine 100%; activation, % at 3 µM; hit rate 82% among 2,400;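 active = activation above a cutoff set at the run's mean compound activation plus 3 SD, cut at about 39% in these data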
Ga16 nonsel ag = nonselective calcium mobilization agonists, CHO-Ga16 cells, counter-screen for hTAAR1 agonist project, cell-based, fluorescence, CHO-Ga16 parental line. shares compounds with TAAR1 ag. Fluo-8 calcium fluorescence; normalized to maximal ATP response, DMSO zero. activation, % at 3 µM. hit rate 50% among 2,400;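 active = activation above the run cutoff, the mean activation over all tested wells plus 3 SD, cut at about 12% in these data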
TAAR1 desensitize = TAAR1 desensitization by agonist hits, confirmation, counter-screen for TAAR1 agonist project, cell-based, fluorescence, tachyphylaxis. shares compounds with TAAR1 ag. CHO RD-HGA16 hTAAR1, Fluo-8 calcium, beta-PEA response inhibition. inhibition, % at 3 µM. hit rate 46% among 2,400. AID 651951, 2012;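 active = inhibition above the run cutoff, the mean inhibition of all test compounds plus 3 SD, cut at about 49% in these data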;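 note: beta-PEA stimulus applied at its EC80; loss of beta-PEA calcium signal after compound pretreatment read as receptor desensitization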
Ga16 antag count = inhibition of ATP-evoked calcium response in CHO-Ga16 cells, counter-screen for TAAR1 agonist project, cell-based, fluorescence | CHO-Ga16 ATP-induced calcium, Fluo-8 fluorescence | hit rate 39% among 2,400 | inhibition, % at 3 µM | shares compounds with TAAR1 ag;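 active = inhibition above the plate's mean compound inhibition plus 3 SD, computed per plate, cut at about 22% in these data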
Large screens that a line does not name were inactive (follow-up assays come after a bar, where shown). Only some compounds are listed: those with a hit (about 4% of all), similar ones and a draw of the others.

Cc1cccc(OCC(=O)N2CCc3ccccc3C2)c1	TAAR1 ag 55 | TAAR1 ag conf 69 | Ga16 nonsel ag inactive | TAAR1 desensitize inactive | Ga16 antag count inactive
CN(CC(=O)Nc1ccc(Cl)cc1)C(=O)CCc1c[nH]c2ccccc12	none
Oc1ccc(C=NCC2COc3ccccc3O2)cc1 (stereo not given)	none (no result: TAAR1 antagonist, TAAR1 ag) | Ga16 nonsel ag inactive | Ga16 antag count inactive
C=CC[C@@H](CC(=O)N[C@@H](CO)Cc1ccccc1)C(=O)N[C@H](COC(=O)[C@@H](CC=C)CC(=O)OC(C)(C)C)Cc1c[nH]c2ccccc12	none
NC(=S)NNC(=O)C12CC3CC(CC(C3)C1)C2	TAAR1 antagonist 80, TAAR1 ag 140 | TAAR1 ag conf 136 | Ga16 nonsel ag 108 | TAAR1 desensitize 102 | Ga16 antag count 94
COc1c(O)cc2c(c1O)[C@@H]1O[C@H](CO)[C@@H](O)[C@H](O)[C@H]1OC2=O	none
COc1ccc(C[C@@H]2CN3C(=NC[C@@H]3C)N2CCNC(=O)c2ccc(C)c(Br)c2)cc1	TAAR1 ag 45 | TAAR1 ag conf 54 | Ga16 nonsel ag 15 | TAAR1 desensitize inactive | Ga16 antag count inactive
c1ccc(C2OCC3(CO2)COC(c2ccccc2)OC3)cc1 (stereo not given)	TAAR1 ag 59 | TAAR1 ag conf inactive | Ga16 nonsel ag inactive | TAAR1 desensitize inactive | Ga16 antag count inactive
O=C(O)c1ccc(N2C(=O)c3cccc4c(C(=O)O)ccc(c34)C2=O)cc1	none
CN1CCN(C2=Cc3ccccc3Sc3cc(F)c(Cl)cc32)CC1	TAAR1 ag 46 | TAAR1 ag conf 38 | Ga16 nonsel ag 16 | TAAR1 desensitize inactive | Ga16 antag count 24
N#Cc1cc(C(=O)c2ccccc2O)cn(-c2nccs2)c1=O	TAAR1 antagonist 71, TAAR1 ag 126 | TAAR1 ag conf 90 | Ga16 nonsel ag 84 | TAAR1 desensitize 65 | Ga16 antag count 59
O=C(Cc1nnc(NC(=O)Nc2ccccc2)s1)NCc1ccccc1	TAAR1 ag 60 | TAAR1 ag conf 80 | Ga16 nonsel ag inactive | TAAR1 desensitize 64 | Ga16 antag count inactive
Cc1cc(C)nc(OC(C(=O)O)C(OCc2ccccc2)(c2ccccc2)c2ccccc2)n1 (stereo not given)	TAAR1 ag 113 | TAAR1 ag conf 136 | Ga16 nonsel ag 58 | TAAR1 desensitize inactive | Ga16 antag count inactive
Cc1nn(C(C)C)c(C)c1CN1CCC(C(=O)Nc2cccc(-c3cccc(F)c3)c2)CC1	none
O=C(CCn1c(=S)[nH]c2cc3c(cc2c1=O)OCO3)NCCc1ccccc1Cl	TAAR1 ag 73.5 (no result: CHO parental Ca, OX1R antag-1, OX1R antag-2) | TAAR1 ag conf 91.6 | Ga16 nonsel ag inactive | TAAR1 desensitize 78.1 | Ga16 antag count inactive
O=C(NCCc1ccccc1)Nc1ccc(Cl)cc1	TAAR1 ag 47 | TAAR1 ag conf 46 | Ga16 nonsel ag 21 | TAAR1 desensitize inactive | Ga16 antag count 28
CC(C)=CCN1C(=O)[C@]2(OCCC=C[C@H]2C)c2c(Br)cccc21	none (no result: CHO parental Ca, OX1R antag-1, OX1R antag-2)
O=Cc1c(-[n+]2ccccc2)nc([O-])n1-c1ccccc1	none
O=[N+]([O-])c1ccc(-n2cc(-c3ccccc3)nn2)cc1	none
Cc1cccn2c(=O)c3cc(C(=O)NCc4ccc(F)cc4)c(=N)n(CCCN4CCOCC4)c3nc12	none (no result: CHO parental Ca, OX1R antag-1, OX1R antag-2)
COc1ccc(S(=O)(=O)N2CCN(c3nc(-c4cccnc4)nc4ccccc34)CC2)cc1	none
COC(=O)c1cc2c(C)cc3ccc(C)cn3c-2c1C(=O)OC	none

Compound activity deposited in PubChem BioAssay by The Scripps Research Institute Molecular Screening Center.
